What all share (format): functional
One test relates to K562. The experiment in a line: Antiproliferative activity against human K562 cells. The essentials:
(§1)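 HUVEC and K562 (DSM ACC 10) cells were exposed to compounds and growth was scored against untreated controls. The readout is GI50, the concentration that cuts growth of treated cells to half that of untreated cells.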

The next test has as its system HeLa. The experiment in a line: Cytotoxicity against human HeLa cells. The gist of the method: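 HeLa cervix carcinoma cells (DSM ACC 57) were treated with compounds. The readout is CC50, the concentration that kills 50% of treated cells.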
In another test the test system is HUVEC. Kind of test: Antiproliferative activity against HUVEC cells. The following applies: Homo sapiens. The essentials: as §1

Results on six molecules are retold here after ChEMBL document CHEMBL2034865, “Cytotoxic alkaloids from Fusarium incarnatum associated with the mangrove tree Aegiceras corniculatum” (2012).

As for `C/C=C(\C)C(=O)NCC(C)C`, the GI50 in the test on K562 and in the test with HUVEC was more than 300 µM each time. In the test on HeLa, this molecule returned a CC50 of more than 300 µM.
As to `CC(=O)N1CCc2c([nH]c3ccccc23)C1`, the GI50 with K562 came out at 33.3 µM; in the test on HUVEC, 41.1 µM. This molecule came in with a CC50 in the test with HeLa of 23.8 µM.
The matching figures for `CC1=CC(=O)/C(=C(\C)N)C(=O)O1`: 9 µM, 68.2 µM and 104 µM.
On the same counts, the results for `CC1=CC(=O)/C(=C(\C)NCCc2ccc(O)cc2)C(=O)O1` [FUSAMINE] are 37.6 µM, 37.3 µM and 23.3 µM.
Consider `O=C(CO)c1cccn1CCc1ccc(O)cc1` [FUSARINE], for which the GI50 in the test with K562 and in the test with HUVEC was more than 200 µM in each case. Besides, the CC50 with HeLa is more than 200 µM.
Regarding `Cc1ccc(NC(=O)c2ccc(CN3CCN(C)CC3)cc2)cc1Nc1nccc(-c2cccnc2)n1` [IMATINIB], the GI50 was 0.17 µM with K562 and 18.5 µM in the test on HUVEC. The same molecule displayed a CC50 in the test with HeLa of 65.8 µM.

As a reminder, the GI50 is the concentration at which growth is held to half of that of the control. Lower therefore signals more potent growth inhibition. The CC50 is the concentration that lowers cell viability or growth by half. A high value points to lower toxicity to the cells.
